From the EternaBench riboswitch data

Tested on: MS2 coat protein
Assay: apparent Kd, MS2 coat protein; higher = weaker binding; RNA-MaP array; FMN 200 µM where present
Outline: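 The apparent Kd comes from binding curves fitted cluster by cluster, filtered, and summarised as a median. Those curves followed SNAP-549-labelled MS2 coat protein from 0.7 or 1.5 nM, doubling to 3 µM, on Illumina sequencing-chip clusters where stalled E. coli RNA polymerase had transcribed the designs, without and then with constant ligand. The buffer was 100 mM Tris-HCl pH 7.5, 80 mM KCl, 4 mM MgCl2, BSA, DTT, yeast tRNA and Tween-20, and green signal was normalised to red-channel RNA signal and control-cluster median Fmax.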

[1] = designed as: ON switch for flavin mononucleotide, no ligand
[2] = ligand present: flavin mononucleotide, designed as: ON switch for flavin mononucleotide
[3] = designed as: OFF switch for flavin mononucleotide, no ligand
[4] = ligand present: flavin mononucleotide, designed as: OFF switch for flavin mononucleotide

Sequence	apparent Kd [1]	apparent Kd [2]	apparent Kd [3]	apparent Kd [4]
GUAGCUAUCGCAGGAUAUUCAUACCGGAAACGGACAUGAGGAUCACCCAUGUGGCGAAAGCCUUGGGAGAAGGCCGAUAGCUAC	1.16 µM	0.789 µM	–	–
GACUGCGUUAUGAAGGAUAUCCGCGUCUGGACAUGAGGAUCACCCAUGUAUACUUGGAUCGUGCAGGAGAAGGUCAAGGGUGAUU	0.09 µM	0.265 µM	–	–
UGGUACUAGGGAGGAUAUCGGAAGAUACAUGAGGAUCACCCAUGUUUAAGAAUGCCGAGAGGCAACUAGAAGGCCCUAGUACCU	0.00664 µM	0.00613 µM	–	–
UCCGUAAUUCUGAGCUUCGCGAUGAGAAGGGUAGAGGCUGGGUCCUACAUGAGGAUCACCCAUGUACAGGAUAUCAUUGCACGA	–	–	0.0141 µM	0.0303 µM
CCGAAUUAGUAGGAUAUAGGAGUCGAUAGACACCUAGAAGGACUAACAUGAGGAUCACCCAUGUGUCCUAUCGG	–	–	0.0146 µM	0.0315 µM
UCUACAUAAAUUCAUCAAUACAGAAAGGAUAUGAGAUACAUGAGGAUCACCCAUGUGCAUGUGAAUUAGAAGGUUCAAUUAACU	–	–	0.0144 µM	0.0111 µM
AAAGAAGAAAGACAGGAUAUGGAUGGGUAAACAUGAGGAUCACCCAUGUAUAAGAAAGAAAGAAACCAGAAGGGUCAAAAGAAAA	0.165 µM	0.0336 µM	–	–
ACGUAUAGAGGAUAUACAGAAUAUUACAUGAGGAUCACCCAUGUUCUUCAAUGUAUAUUUGUAGAAGGCUAAUGAA	–	–	0.0607 µM	0.281 µM
UGUGCGUAUGUGAGGAUAUGCUGGUCCUUGGAUCGGCAGAAGGCACAUGAGGAUCACCCAUGUGGUGUCGUACC	–	–	0.161 µM	0.0404 µM
CUGAUGUCAGGAUAUCGGUGGCUCACUUGUGUGUGCCAGACCGAGAAGGGACAUGAGGAUCACCCAUGUUUCUA	–	–	0.0211 µM	0.0934 µM
AAGGAGUAAGGAUAUGCUGCUCGUCACUUGCGUGAUGAGUAGCAGAAGGUACAUGAGGAUCACCCAUGUAAAAA	–	–	0.0245 µM	0.0183 µM
GCUGACGAUGUAGGAUAUCAGUAUAAUAAAUACUGAGAAGGACAUGAGGAUCACCCAUGUAAUAAACGUCAGCAGAGGAAACUC	–	–	0.0162 µM	0.0226 µM
UUGUUCUGAGGAUAUACAUGAGGAUCACCCAUGUGUUUCUGCUUGGUGACUAGCGAAUGUAGAAGGCUGUUCUC	–	–	0.0336 µM	0.0356 µM
GUCGUGUCAGGAUAUACGUUUGUUUCUUUUUUUGUUGUUUAGUAGAAGGGACAUGAGGAUCACCCAUGUUUGUU	–	–	0.0294 µM	0.0474 µM
GUCAGCUCGUGAGGAUAUACAUGUGCUGGAAACAGCACUAAUUAAUUCACAUGAGGAUCACCCAUGUAGAAGGCACGAGCUGAU	–	–	0.0162 µM	0.0178 µM
UGACGAGUAGGAUAUUGGACUUGCGACAUGAGGAUCACCCAUGUGACGUCAACGUGGCACCAAGAAGGGCUACGUC	–	–	0.0681 µM	0.0469 µM
AAAAGCAUCCAGUAUCAAAAUACAUGAGGAUCACCCAUGUAGCAGGAUAUCAACGUUCCCGACGGUGAGAAGGGCUAUAUGUUG	–	–	0.00747 µM	0.00926 µM
GUGCCUUGGGAGAAGGUUACUAGCAAAGCUAUUAAAGGAUAUUCAUACCGGAAACGGACAUGAGGAUCACCCAUGUGGCACAAA	1.12 µM	0.118 µM	–	–

Sequence	apparent Kd [1]	apparent Kd [2]	apparent Kd [3]	apparent Kd [4]
UGAUAGGACAGAGGAUAUACGGAUAGGAUCUACUAUCUUUCUCAAAUAACAUGAGGAUCACCCAUGUAGAAGGCUGUCCUAUCU	–	–	0.0232 µM	0.119 µM
GUAUGAGCGAUAGGAUAUACUGAGAUUGAAUGGGUAGAAGGAUCUCUUGUGAGGAAGACAUGAGGAUCACCCAUGUCACGGGCC	0.1 µM	0.175 µM	–	–
AGUGCUAUGUAGAAGGCAGAUCUGAUUCAGAUCUGAGGAUAUACAUGAGGAUCACCCAUGUUAUGCACCAGCACGAGAGUGCAC	–	–	0.00791 µM	0.0168 µM
CGACACAUGAGGGUCUCCCAUGACAUGAGGAUCACCCAUGUGCAGGAUAUACGUGUGAUGGUAUAGUAGAAGGGCACUCUAUGC	–	–	0.368 µM	0.392 µM
AGUUUUGUACAUGAGGAUCACCCAUGUUAAUAUGUGGUAGUCAGAAGGCAUUGUUAGAGUAUAUAUGAGGAUAUGAUUAGUCAG	0.0583 µM	0.0279 µM	–	–
AGCUAGUCAGGAUAUACGAACAUGUCGCCCGACGUGAAGGGACAUGAGGAUCACCCAUGUAGAAGGGACUAGCA	–	–	0.135 µM	0.348 µM
GGAUGUAAGGAGAAGGGCUACUGGUUGAAACCUGCGGCCUCUGGAACAUGAGGAUCACCCAUGUAGCAGGAUAUCCUUGCGUGA	–	–	0.129 µM	0.0463 µM
CGGUGACGUGUAGGAUAUGGAGGUGGGUUUUGGCCAGAAGGACAUGAGGAUCACCCAUGUGGUAGAGGGUUGGCGGCUGCCCGU	–	–	0.0197 µM	0.0189 µM
GAUAGGACAGAGAAGGACGUAGCUAGAGAUACUAGCAUAAAGGUCCAAACAUGAGGAUCACCCAUGUAGGAUAUCUGUCCUAUC	–	–	0.00647 µM	0.00692 µM
UCGAACUUUCAUGUAAUUCGCACAUGAGGAUCACCCAUGUACGAGGAUAUGUACCUGAACGGCUAACAGAAGGCGUACUGGGCA	–	–	0.242 µM	0.0833 µM
AAUUAUAUACAGAAGGAGUUAUAUUGAGUAUUACUAGGAUAUGUUCACAUGAGGAUCACCCAUGUCAUAUUGGGAUUUAUUAUA	–	–	0.0216 µM	0.0279 µM
AUGUUGAGCAGUGUAUUAAGAUCACAUGAGGAUCACCCAUGUAGAAGGUAUGAGCUGAUCGCUCAUAAGGAUAUACAUCACUGC	–	–	0.0699 µM	0.119 µM
AAAAAUCGAGGAUAUACAUGAGGAUCACCCAUGUGGGACCAAGAAAACACAAAAGAAAGUAGAAGGCGAUAAAA	–	–	0.0292 µM	0.113 µM
UUCAGCUCGUGAGGAUAUACAACACUGCUUCGGCAGUGUAUUAAGAUCACAUGAGGAUCACCCAUGUAGAAGGCACGAGCUGAU	–	–	0.0148 µM	0.29 µM
GCGAUGUUAGGAUAUACAUGAGGAUCACCCAUGUUCAGACUGAGCCUAGAGCGUCUAUGUAGAAGGGACUCGCA	–	–	0.0272 µM	0.0431 µM
AUAUCAUACCAAGGAUAUUUAAGAUUUGUGUAGACAUGAGGAUCACCCAUGUGGCGUUAGUCACGGGAGAAGGUGGUAUGAUAU	0.978 µM	0.205 µM	–	–
AUAUAACCUAGCAAAAUUUAAUAACAUGAGGAUCACCCAUGUAGAAGGCUGUCCUAAAAUAGGACAGAGGAUAUACGUGCUAGG	–	–	0.00543 µM	0.00673 µM
AAUAUAGAGCUGGAAUAAAACCUCACAUGAGGAUCACCCAUGUAGGAUAUCAGCACGAUAAGUGCUGAGAAGGACAUCCAGCUC	–	–	0.0156 µM	0.0179 µM
